Rows were chosen to be rich in hits. Some 2.5% of all compounds tested hit in one or more screens of this group.
GalR3 antagonist – GalR3 antagonists in HEK293 cells, primary screen, cell-based, fluorescence readout. Galanin receptor type 3 (Homo sapiens), O60755. HEK293 GalR3-CNG cAMP membrane potential fluorescence; galR3 body fused to GalR1 C-terminus. inhibition, % at 3 µM. 360,000 compounds, 0.44% hits. AID 651719, 2012;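 active = inhibition above the screen-wide average plus 3 SD, cut at about 13% in these data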;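 also: forskolin and galanin both at EC90 stimulate the cells; cAMP rise reported by CNG channel membrane potential dye signal; 0% = forskolin plus galanin with DMSO and 100% = forskolin alone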
Target sequence (O60755 1-299 limits assumed): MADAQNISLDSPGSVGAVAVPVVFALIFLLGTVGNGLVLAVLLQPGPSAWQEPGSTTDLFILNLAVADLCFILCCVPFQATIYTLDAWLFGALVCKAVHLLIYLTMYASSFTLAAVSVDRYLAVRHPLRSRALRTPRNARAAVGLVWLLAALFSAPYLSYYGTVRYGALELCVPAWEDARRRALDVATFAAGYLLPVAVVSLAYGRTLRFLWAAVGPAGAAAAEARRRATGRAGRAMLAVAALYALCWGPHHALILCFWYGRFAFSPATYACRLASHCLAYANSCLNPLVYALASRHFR
NadD inh – inhibitors of S. aureus NadD, primary screen, biochemical, colorimetric, uHTS. purified NadD enzyme, colorimetric absorbance read-out. inhibition, % at 20 µM. 360,000 compounds, 0.78% hits. AID 602399, 2012; in the data active = inhibition above about 26%
MsrA inh – bovine MsrA enzyme inhibitors, primary screen, biochemical, absorbance, HTS | Methionine sulfoxide reductase A (Bos taurus) | purified bovine MsrA, absorbance read-out | inhibition, % at 15.5 µM | 360,000 compounds, 0.75% hits; in the data active = inhibition above about 4.5%;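 also: 0% = vehicle wells with enzyme and 100% = reference inhibitor wells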
NR2E3 ag-1 – inhibitors of NR2E3-RetCOR corepressor binding, primary screen, NR2E3 agonist project, biochemical, TR-FRET, GST-NR2E3, biotin-RetCOR | Photoreceptor-specific nuclear receptor (Homo sapiens), Q9Y5X4 | 1536-well | inhibition of corepressor binding, % at 4.78 µM | 320,000 compounds, 0.12% hits | AID 2300, 2010;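 active = percent inhibition above the cutoff of mean plus 3 SD of all tested compounds, set per screening campaign, cut at about 20% in these data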;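 also: 0% = DMSO wells and 100% = biotin wells as full block of FRET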
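Material: NR2E3–RetCOR corepressor complex / Incubation: Compound–protein incubation for 5 h at 4 °C / Dosing: compound at 4.8 µM, single dose / Detection: time-resolved FRET / Benchmarks: high control biotin, low control 0.6% DMSO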
bovine MsrA act – bovine MsrA enzyme activators, primary screen, biochemical, absorbance, HTS. 360,000 compounds, 0.3% hits. Methionine sulfoxide reductase A (Bos taurus). AID 602163, 2012. purified bovine MsrA, absorbance read-out. activation, % at 10.6 µM; in the data active = activation above about 7.5%;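 also: 0% = vehicle and 100% = reference activator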
NR2E3 ag-2 – NR2E3 agonists in two-hybrid cells, primary screen, cell-based, luminescence, CHO-S, Gal4-NCOR/VP16-NR2E3; Photoreceptor-specific nuclear receptor (Homo sapiens), Q9Y5X4; luciferase; inhibition of corepressor binding, % at 3.98 µM; 360,000 compounds, 0.35% hits;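 active = inhibition above the mean of all tested compounds plus 3 SD, cut at about 70% in these data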;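 also: 0% = DMSO with NR2E3 transfected cells and 100% = cells lacking NR2E3 construct; higher means lower luciferase signal from less NR2E3 corepressor binding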
GalR3 antag conf – GalR3 antagonist hit confirmation, cell-based, fluorescence, triplicate; shares compounds with GalR3 antagonist; HEK293 GalR3 CNG cAMP biosensor, membrane potential fluorescence; galR3 fused to GalR1 carboxy tail; challenged with forskolin and galanin at EC90; inhibition, % at 3 µM; 1,600 compounds, 59% hits; AID 652245, 2013;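 active = inhibition above the primary screen's cutoff, the mean inhibition of all screened compounds plus 3 SD, cut at about 13% in these data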;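 also: 0% = forskolin plus galanin and 100% = forskolin alone with DMSO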
CNG parental – nonspecific cAMP agonists in parental HEK-CNG cells, counter-screen for GalR3 antagonist project, cell-based, fluorescence, high throughput | shares compounds with GalR3 antagonist | HEK293-CNG parental cells, cAMP membrane potential fluorescence; normalised: DMSO wells 0%, forskolin wells 100% | activation, % at 3 µM | 1,600 compounds, 10% hits; in the data active = activation above about 1.3%
* = called active by the depositor; . = not tested or not shown.

SMILES	GalR3 antagonist	NadD inh	MsrA inh	NR2E3 ag-1	bovine MsrA act	NR2E3 ag-2	GalR3 antag conf	CNG parental
CCN(CC(O)c1cccc(O)c1)C(=O)C12CC3CC(CC(C3)C1)C2 (stereo not given)	16.7*	-10.7	-0.8	-3.0	-2.3	-10.9	56.6*	2.0*
CCOc1ccc(-c2cc(C(=O)Nc3ccc(C)c(NS(C)(=O)=O)c3)[nH]n2)c(C)c1	13.8*	4.3	0.0	.	-2.3	-2.9	99.1*	-0.7
Cc1nc(SCc2nc3ccccc3[nH]2)c2oc3ccc(Br)cc3c2n1	13.5*	7.2	2.6	.	-1.8	-16.8	28.2*	0.8
CC1=C(C(=O)Nc2ccccc2)C(c2cccs2)n2nnnc2N1 (stereo not given)	-0.4	-7.8	0.0	-0.1	-4.3	4.4	.	.
Cc1nc(CC(=O)N2CCN(c3cccc(C)c3C)CC2)cs1	-0.1	2.1	-0.6	-3.6	-1.9	-22.3	.	.
OCCC1CN(Cc2cnc(-c3ccc(Cl)cc3)nc2)CCN1C1CCCCC1 (stereo not given)	83.1*	-9.8	0.5	2.5	-3.9	-2.9	12.7*	0.5
O=C(COC(=O)c1nc(Cl)ccc1Cl)NC1CCCCCC1	-3.3	-1.2	-0.2	5.3	-1.6	19.6	.	.
COc1cc(OC)cc(C(=O)NCC(=O)NCCN2C(=O)S/C(=C\c3ccc4c(c3)OCO4)C2=O)c1	13.0*	-6.9	2.6	.	-7.2	0.1	9.8	0.3
Cc1cccc(Oc2ccc(NC(=O)c3ccccc3C(=O)O)cc2)c1C	-3.7	-4.6	-0.9	-3.2	-5.9	-2.8	.	.
O=C(CN1CCN(c2ccccc2)CC1)N1CCc2[nH]c3ccccc3c2C1	-7.0	0.7	-1.4	-1.6	-0.5	-15.5	.	.
O=C(O)c1nn(CCSc2ccccc2F)c(=O)c2ccccc12	26.6*	-0.3	-0.3	2.3	-5.5	-25.7	9.2	0.2
COc1ccc(C2=Nn3c(nnc3-c3ccccc3OC)SC2)cc1OC	38.3*	6.4	3.0	-2.1	-12.1	32.3	46.0*	1.5*
C(=C\c1ccccc1)/CNCC1CCCO1 (stereo not given)	0.8	-14.7	-1.4	1.4	-3.9	-10.7	.	.
O=C(Nc1ccc(Cl)cc1)c1nc[nH]c1C(=O)Nc1ccccc1F	-4.5	5.1	-0.1	.	0.8	-23.3	.	.
O=C(CSC1=NCCS1)Nc1ccnc2ccccc12	99.1*	-2.8	-1.0	0.3	-0.4	38.8	108.8*	-0.3
OCC[C@@H]1C[C@@H](O)[C@H](O)[C@]2(CCc3ccccc3O2)O1	.	-1.1	-1.0	3.6	-4.5	-8.8	18.2*	0.0
CCC(=O)N1CCN(c2ccc(NC(=S)NC(=O)COc3ccccc3)cc2)CC1	-6.2	-3.3	-0.6	6.9	-4.6	-16.5	.	.
COc1ccc(N2C(=O)CC(Cc3ccccc3)C2=O)cc1 (stereo not given)	-6.1	-2.0	0.8	-2.1	-1.7	10.7	.	.
CCOC(=O)C(Cc1ccc(O)cc1)NC(=O)CNC(=O)C(CC(C)C)NC(=O)OC(C)(C)C (stereo not given)	-0.5	0.4	-0.4	2.1	-3.3	-20.0	.	.
